{"source": "ChEMBL document CHEMBL1134785", "about": "“Synthesis and biological evaluation of prostaglandin-F alkylphosphinic acid derivatives as bone anabolic agents for the treatment of osteoporosis” (J Med Chem, 2001)", "key": {"[1]": {"biological_target": "T1, Prostaglandin E2 receptor EP1 subtype (Homo sapiens, UniProt P34995)", "T1 sequence (P34995 whole entry)": "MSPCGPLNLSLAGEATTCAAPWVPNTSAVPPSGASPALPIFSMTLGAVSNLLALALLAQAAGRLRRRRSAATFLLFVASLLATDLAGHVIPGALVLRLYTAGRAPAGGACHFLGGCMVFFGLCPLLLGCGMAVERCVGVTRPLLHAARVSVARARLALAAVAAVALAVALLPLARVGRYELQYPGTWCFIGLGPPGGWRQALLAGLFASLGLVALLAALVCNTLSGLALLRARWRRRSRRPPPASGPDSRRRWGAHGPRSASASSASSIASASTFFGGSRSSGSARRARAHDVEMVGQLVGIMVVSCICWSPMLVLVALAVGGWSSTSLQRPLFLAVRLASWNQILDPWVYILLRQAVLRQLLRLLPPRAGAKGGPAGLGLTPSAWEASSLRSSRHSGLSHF", "experiment": "In vitro binding at EP1 human prostaglandin receptor using [3H]PGE-2 as radioligand", "summary_of_the_method": "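hEP1 transiently expressed in COS-7 cells by the hFP transfection and membrane protocol, with membranes in TME buffer pH 6.0. Competition binding used 5 nM [3H]PGE2, 1 h at 23 °C, filtration and scintillation counting.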"}, "[2]": {"system": "Rattus norvegicus", "experiment": "Mineral apposition rate ([…])bone measured Histomorphometrically after a dose of 30 ug/kg in tibial diaphysis", "type": "functional", "summary_of_the_method": "(§1)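 Six-month-old rats, bilaterally ovariectomized, 6-8 per group, on natural chow. After 60 days they received once-daily subcutaneous dosing for 60 days at 0.01–3.0 mg/kg. Vehicle was acetate-buffered saline with methylcellulose and polyoxyethylenesorbitan monooleate. Labels were xylenol orange 90 mg/kg before treatment and calcein 10 mg/kg 14 and 4 days before sacrifice. Tibial histomorphometry was read under fluorescent light, with ANOVA/LSD versus vehicle.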"}, "[3]": {"biological_target": "Prostaglandin E2 receptor EP4 subtype (Homo sapiens, UniProt P35408)", "sequence (P35408 whole entry)": "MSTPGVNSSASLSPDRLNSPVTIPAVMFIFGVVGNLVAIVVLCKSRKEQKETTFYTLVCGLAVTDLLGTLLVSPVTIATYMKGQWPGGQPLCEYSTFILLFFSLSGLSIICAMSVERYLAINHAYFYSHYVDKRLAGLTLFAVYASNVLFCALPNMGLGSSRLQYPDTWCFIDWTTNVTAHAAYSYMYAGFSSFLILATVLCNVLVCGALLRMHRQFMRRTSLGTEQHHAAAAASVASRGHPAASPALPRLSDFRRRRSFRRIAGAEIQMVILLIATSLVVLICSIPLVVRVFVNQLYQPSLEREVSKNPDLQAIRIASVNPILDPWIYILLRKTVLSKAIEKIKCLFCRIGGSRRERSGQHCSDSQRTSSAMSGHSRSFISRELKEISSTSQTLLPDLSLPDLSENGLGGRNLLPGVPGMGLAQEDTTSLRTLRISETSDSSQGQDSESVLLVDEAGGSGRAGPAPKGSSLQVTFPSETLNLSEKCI", "experiment": "In vitro binding at EP4 human prostaglandin receptor using [3H]PGE-2 as radioligand", "summary_of_the_method": "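Receptors stably expressed in CHO cells, collected 4-5 days after seeding. Membranes made by lysis (Tris, EDTA, protease inhibitors) and 100000g pellet, then resuspended at 1 mg protein/mL in TME. Radioligands at 5 nM: [3H]PGE2 for EP2/EP3/EP4, [3H]Iloprost for IP, [3H]SQ-29548 for TP. Competition binding with filtration and counting.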"}, "[4]": {"system": "Rattus norvegicus", "experiment": "Derived trabecular thickness (um) measured using micro Computed Tomography(CT) after a dose of 10 ug/kg in Vertebral Bone", "type": "functional, Trabecula", "summary_of_the_method": "(§2)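 Micro-CT of the fifth lumbar vertebra, measuring cancellous bone volume and architecture. Rats were 6 months old, OVX 60 days before treatment, then dosed daily for 60 days. Test-agent doses were 10–3000 µg/kg, given as a once-daily subcutaneous injection; 6 mg/kg/day was given to the positive-control group. Groups were compared with vehicle by ANOVA plus LSD test.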"}, "[5]": {"system": "Rattus norvegicus", "experiment": "Bone formation rate/tissue volume (%/year) bone measured histomorphometrically after a dose of 100 ug/kg in proximal tibial metaphysis", "type": "functional", "conditions": "at 100 µg/kg"}, "[6]": {"system": "Rattus norvegicus", "experiment": "Mineral apposition rate ([…])bone measured Histomorphometrically after a dose of 1000 ug/kg in proximal tibial metaphysis", "type": "functional", "summary_of_the_method": "(§3)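 Ovariectomized six-month-old rats, 6-8 per group, were dosed subcutaneously once daily at 0.01–3.0 mg/kg for 60 days, starting 60 days after surgery. Vehicle was acetate-buffered saline, methylcellulose and polyoxyethylenesorbitan monooleate. Labels were xylenol orange 90 mg/kg pretreatment and calcein 10 mg/kg at 14 and 4 days before necropsy. Histomorphometry covered the proximal tibial metaphysis, 1–4 mm distal to the growth plate–metaphyseal junction. ANOVA/LSD versus vehicle.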"}, "[7]": {"system": "Rattus norvegicus", "experiment": "connectivity density using micro Computed Tomography(CT) after a dose of 100 ug/kg in Vertebral Bone", "type": "functional", "summary_of_the_method": "(§4)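 Rats were ovariectomized at 6 months of age and, after 60 days, dosed subcutaneously once daily for 60 days, with vehicle of acetate-buffered saline, methylcellulose and polysorbate. At necropsy the fifth lumbar vertebra was scanned by micro-CT to obtain cancellous architecture. Groups were 6-8 rats; results were compared to vehicle by ANOVA with least significant difference test.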"}, "[8]": {"system": "Rattus norvegicus", "experiment": "Bone Volume /Tissue Volume (%)measured using micro Computed Tomography(CT) after a dose of 100 ug/kg in Vertebral Bone", "type": "functional", "conditions": "at 100 µg/kg"}, "[9]": {"system": "Rattus norvegicus", "experiment": "connectivity density (mm-3) using micro Computed Tomography(CT) after a does of 10 ug/kg in Vertebral Bone", "type": "functional", "summary_of_the_method": "as §4"}, "[10]": {"system": "Rattus norvegicus", "experiment": "Trabecular thickness […] measured Histomorphometrically after a dose of 30 ug/kg in proximal tibial metaphysis", "type": "functional, Trabecula", "summary_of_the_method": "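Six-month-old rats were ovariectomized, and 60 days later daily subcutaneous dosing began for 60 days, with vehicle of acetate-buffered saline, methylcellulose and polysorbate. Xylenol orange (90 mg/kg) labelled bone pre-treatment and calcein (10 mg/kg) 14 and 4 days pre-sacrifice. Histomorphometry covered the proximal tibial metaphysis 1-4 mm distal to the growth plate-metaphyseal junction. Groups were 6-8 rats, compared by ANOVA/LSD vs vehicle.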"}, "[11]": {"system": "Rattus norvegicus", "experiment": "Mineral apposition rate ([…])bone measured Histomorphometrically after a dose of 1000 ug/kg in tibial diaphysis", "type": "functional", "summary_of_the_method": "as §1"}, "[12]": {"system": "Rattus norvegicus", "experiment": "Derived trabecular no […]measured using micro Computed Tomography(CT) after a dose of 100 ug/kg in Vertebral Bone", "type": "functional, Trabecula", "summary_of_the_method": "as §2"}, "[13]": {"system": "Rattus norvegicus", "experiment": "Bone formation rate/bone volume (%/year)bone measured Histomorphometrically after a dose of 10 ug/kg in proximal tibial metaphysis", "type": "functional", "conditions": "at 10 µg/kg"}, "[14]": {"system": "Rattus norvegicus", "experiment": "Periosteal mineralizing surface (%) measured Histomorphometrically after a dose of 100 ug/kg in tibial diaphysis", "type": "functional", "summary_of_the_method": "(§5)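 Rats on natural chow (1.46% Ca) were bilaterally ovariectomized at 6 months and left untreated for 60 days. They then received once-daily subcutaneous doses for 60 days, with vehicle of acetate-buffered saline, methylcellulose and polysorbate. Xylenol orange (90 mg/kg) was given before treatment and calcein (10 mg/kg) 14 and 4 days before sacrifice. Tibiae were analysed by fluorescent histomorphometry, 6-8 rats/group, ANOVA/LSD vs vehicle.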"}, "[15]": {"system": "Rattus norvegicus", "experiment": "Bone Volume /Tissue Volume (%)measured using micro Computed Tomography(CT) after a dose of 3000 ug/kg in Vertebral Bone", "type": "functional", "conditions": "at 3000 µg/kg"}, "[16]": {"system": "Rattus norvegicus", "experiment": "Derived trabecular thickness (um) measured using micro Computed Tomography(CT) after a dose of 30 ug/kg in Vertebral Bone", "type": "functional, Trabecula", "summary_of_the_method": "as §2"}, "[17]": {"system": "Rattus norvegicus", "experiment": "Endosteal mineralizing surface Histomorphometrically after a dose of 1000 ug/kg in tibial diaphysis", "type": "functional", "summary_of_the_method": "as §1"}, "[18]": {"system": "Rattus norvegicus", "experiment": "Tissue area (mm) measured Histomorphometrically after a dose of 100 ug/kg in tibial diaphysis", "type": "functional", "summary_of_the_method": "as §5"}, "[19]": {"system": "Rattus norvegicus", "experiment": "Mineralizing surface/bone surface(%) measured Histomorphometrically after a dose of 100 ug/kg in proximal tibial metaphysis", "type": "functional", "summary_of_the_method": "as §3"}, "[20]": {"system": "Rattus norvegicus", "experiment": "Mineral apposition rate ([…])bone measured Histomorphometrically after a dose of 300 ug/kg in proximal tibial metaphysis", "type": "functional", "summary_of_the_method": "as §3"}}, "data": [{"smiles": "CP(=O)(O)CCC/C=C\\C[C@@H]1[C@@H](/C=C/[C@@H](O)COc2ccccc2)[C@H](O)C[C@@H]1O", "values": [{"measurement": "IC50", "setting": "[1]", "value": "> 10", "unit": "µM"}, {"measurement": "Mineral apposition rate", "setting": "[2]", "value": 0.88, "unit": "µm/day"}, {"measurement": "IC50", "setting": "[3]", "value": "> 10", "unit": "µM"}, {"measurement": "Derived trabecular thickness", "setting": "[4]", "value": 73, "unit": "µm"}, {"measurement": "Activity", "setting": "[5]", "value": 18.23, "unit": "%"}, {"measurement": "Mineral apposition rate", "setting": "[6]", "value": 1.06, "unit": "µm/day"}, {"measurement": "Connectivity density", "setting": "[7]", "value": 68.1, "unit": "mm**-3"}, {"measurement": "Activity", "setting": "[8]", "value": 38.04, "unit": "%"}, {"measurement": "Connectivity density", "setting": "[9]", "value": 60.28, "unit": "mm**-3"}, {"measurement": "Trabecular thickness", "setting": "[10]", "value": 41.2, "unit": "µm"}, {"measurement": "Mineral apposition rate", "setting": "[11]", "value": 1.01, "unit": "µm/day"}, {"measurement": "Derived trabecular number", "setting": "[12]", "value": 4.83, "unit": "mm-1"}, {"measurement": "Activity", "setting": "[13]", "value": 498.01, "unit": "%"}, {"measurement": "Periosteal mineralizing surface", "setting": "[14]", "value": 15.21, "unit": "%"}, {"measurement": "Activity", "setting": "[15]", "value": 39.48, "unit": "%"}, {"measurement": "Derived trabecular thickness", "setting": "[16]", "value": 77.8, "unit": "µm"}, {"measurement": "Endosteal mineralizing surface", "setting": "[17]", "value": 35.29, "unit": "%"}, {"measurement": "Tissue area", "setting": "[18]", "value": 4.95, "unit": "mm"}, {"measurement": "Activity", "setting": "[19]", "value": 27.11, "unit": "%"}, {"measurement": "Mineral apposition rate", "setting": "[20]", "value": 0.98, "unit": "µm/day"}]}]}
